Data as given in ChEMBL document CHEMBL1125797, “Synthesis, characterization and myocardial uptake of cationic bis(arene)technetium(I) complexes” (J Med Chem, 1991).

Experiments:
Rattus norvegicus [1] = experiment: Biodistribution of compound in rat blood after 5 min of administration.; format: ADME, organism-based; conditions: in vivo
Method in brief: (§1)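 Female Sprague-Dawley rats (150–200 g) received the complex in normal saline (~12.5 μCi/mL) through a lateral tail vein at ~25 μCi/kg. Rats were killed by cervical dislocation 5 min after injection. Tissues were washed with saline, blotted, weighed and γ-counted to give percent injected dose/g tissue.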

Rattus norvegicus [2] = experiment: Biodistribution of compound in rat heart after 5 min of administration.; format: ADME, organism-based; conditions: in vivo; method in brief: as §1
Rattus norvegicus [3] = experiment: Biodistribution of compound in rat kidney after 5 min of administration.; format: ADME, organism-based; conditions: in vivo; method in brief: as §1
Rattus norvegicus [4] = experiment: Biodistribution of compound in rat lung after 5 min of administration.; format: ADME, organism-based; conditions: in vivo; method in brief: as §1
[5] = Biodistribution of compound in rat muscle after 5 min of administration.; format: ADME, organism-based, Muscle tissue; conditions: in vivo; method in brief: as §1
Rattus norvegicus [6] = experiment: Biodistribution of compound in rat blood at 90 min after intravenous administration; format: ADME, organism-based; conditions: in vivo, 1.5 h
Method in brief: (§2)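 Time course in Sprague-Dawley rats after lateral tail-vein injection of the 99mTc complex in normal saline (~12.5 μCi/mL) at ~25 μCi/kg. Tissues were sampled at the stated times, washed with saline, blotted, weighed and γ-counted to give percent injected dose per g. Values are averages of male and female rats.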

Rattus norvegicus [7] = experiment: Biodistribution of compound in rat urine at 1440 min after intravenous administration; format: ADME, organism-based; conditions: in vivo, 24 h
Method in brief: (§3)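 Rats received the 99mTc complex in normal saline (~12.5 μCi/mL) by lateral tail vein injection at ~25 μCi/kg and were killed by cervical dislocation at the stated time. Tissues were washed with saline, blotted, weighed and γ-counted to give percent injected dose/g. Time-course values are averages of male and female rats.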

Rattus norvegicus [8] = experiment: Biodistribution of compound in rat urine at 360 min after intravenous administration; format: ADME, organism-based; conditions: in vivo, 6 h; method in brief: as §3
Rattus norvegicus [9] = experiment: Biodistribution of compound in rat blood at 1440 min after intravenous administration; format: ADME, organism-based; conditions: in vivo, 24 h; method in brief: as §2
Rattus norvegicus [10] = experiment: Biodistribution of compound in rat blood at 180 min after intravenous administration; format: ADME, organism-based; conditions: in vivo, 3 h; method in brief: as §2
Rattus norvegicus [11] = experiment: Biodistribution of compound in rat blood at 360 min after intravenous administration; format: ADME, organism-based; conditions: in vivo, 6 h; method in brief: as §2
Rattus norvegicus [12] = experiment: Biodistribution of compound in rat blood at 5 min after intravenous administration; format: ADME, organism-based; conditions: in vivo; method in brief: as §2
Rattus norvegicus [13] = experiment: Biodistribution of compound in rat gonads at 1440 min after intravenous administration; format: ADME, organism-based, Gonad; conditions: in vivo, 24 h; method in brief: as §2
Rattus norvegicus [14] = experiment: Biodistribution of compound in rat gonads at 180 min after intravenous administration; format: ADME, organism-based, Gonad; conditions: in vivo, 3 h; method in brief: as §2
Rattus norvegicus [15] = experiment: Biodistribution of compound in rat gonads at 360 min after intravenous administration; format: ADME, organism-based, Gonad; conditions: in vivo, 6 h; method in brief: as §2
Rattus norvegicus [16] = experiment: Biodistribution of compound in rat gonads at 45 min after intravenous administration; format: ADME, organism-based, Gonad; conditions: in vivo, 0.75 h; method in brief: as §2
Rattus norvegicus [17] = experiment: Biodistribution of compound in rat gonads at 5 min after intravenous administration; format: ADME, organism-based, Gonad; conditions: in vivo; method in brief: as §2
Rattus norvegicus [18] = experiment: Biodistribution of compound in rat gonads at 90 min after intravenous administration; format: ADME, organism-based, Gonad; conditions: in vivo, 1.5 h; method in brief: as §2
Rattus norvegicus [19] = experiment: Biodistribution of compound in rat heart at 1440 min after intravenous administration; format: ADME, organism-based; conditions: in vivo, 24 h; method in brief: as §2
Rattus norvegicus [20] = experiment: Biodistribution of compound in rat heart at 180 min after intravenous administration; format: ADME, organism-based; conditions: in vivo, 3 h; method in brief: as §2
Rattus norvegicus [21] = experiment: Biodistribution of compound in rat heart at 360 min after intravenous administration; format: ADME, organism-based; conditions: in vivo, 6 h; method in brief: as §2
Rattus norvegicus [22] = experiment: Biodistribution of compound in rat heart at 45 min after intravenous administration; format: ADME, organism-based; conditions: in vivo, 0.75 h; method in brief: as §2
Rattus norvegicus [23] = experiment: Biodistribution of compound in rat heart at 5 min after intravenous administration; format: ADME, organism-based; conditions: in vivo; method in brief: as §2
Rattus norvegicus [24] = experiment: Biodistribution of compound in rat heart at 90 min after intravenous administration; format: ADME, organism-based; conditions: in vivo, 1.5 h; method in brief: as §2
Rattus norvegicus [25] = experiment: Biodistribution of compound in rat kidney at 1440 min after intravenous administration; format: ADME, organism-based; conditions: in vivo, 24 h; method in brief: as §2
Rattus norvegicus [26] = experiment: Biodistribution of compound in rat kidney at 180 min after intravenous administration; format: ADME, organism-based; conditions: in vivo, 3 h; method in brief: as §2
Rattus norvegicus [27] = experiment: Biodistribution of compound in rat kidney at 360 min after intravenous administration; format: ADME, organism-based; conditions: in vivo, 6 h; method in brief: as §2
Rattus norvegicus [28] = experiment: Biodistribution of compound in rat kidney at 45 min after intravenous administration; format: ADME, organism-based; conditions: in vivo, 0.75 h; method in brief: as §2
Rattus norvegicus [29] = experiment: Biodistribution of compound in rat kidney at 5 min after intravenous administration; format: ADME, organism-based; conditions: in vivo; method in brief: as §2
Rattus norvegicus [30] = experiment: Biodistribution of compound in rat kidney at 90 min after intravenous administration; format: ADME, organism-based; conditions: in vivo, 1.5 h; method in brief: as §2
Rattus norvegicus [31] = experiment: Biodistribution of compound in rat liver at 1440 min after intravenous administration; format: ADME, organism-based; conditions: in vivo, 24 h; method in brief: as §2
Rattus norvegicus [32] = experiment: Biodistribution of compound in rat liver at 180 min after intravenous administration; format: ADME, organism-based; conditions: in vivo, 3 h; method in brief: as §2
Rattus norvegicus [33] = experiment: Biodistribution of compound in rat liver at 360 min after intravenous administration; format: ADME, organism-based; conditions: in vivo, 6 h; method in brief: as §3
Rattus norvegicus [34] = experiment: Biodistribution of compound in rat liver at 5 min after intravenous administration; format: ADME, organism-based; conditions: in vivo; method in brief: as §3
Rattus norvegicus [35] = experiment: Biodistribution of compound in rat liver at 90 min after intravenous administration; format: ADME, organism-based; conditions: in vivo, 1.5 h; method in brief: as §3

## Bis(1,2,3,5-tetramethylbenzene)technetium
Rattus norvegicus [1]
  Dose/g: 0.1%
Rattus norvegicus [2]
  Dose/g: 3.4%
Rattus norvegicus [3]
  Dose/g: 6.7%
Rattus norvegicus [4]
  Dose/g: 1.3%
[5]
  Dose/g: 0.61%
Rattus norvegicus [6]
  Dose/ml: 0.3 % dose
Rattus norvegicus [7]
  Dose/ml: 20 % dose
Rattus norvegicus [8]
  Dose/ml: 11 % dose
Rattus norvegicus [9]
  Dose/ml: 0.07 % dose
Rattus norvegicus [10]
  Dose/ml: 0.19 % dose
Rattus norvegicus [11]
  Dose/ml: 0.15 % dose
Rattus norvegicus [12]
  Dose/ml: 1.06 % dose
Rattus norvegicus [13]
  Dose/g: 0.019 % dose
Rattus norvegicus [14]
  Dose/g: 0.58 % dose
Rattus norvegicus [15]
  Dose/g: 0.039 % dose
Rattus norvegicus [16]
  Dose/g: 0.089 % dose
Rattus norvegicus [17]
  Dose/g: 0.099 % dose
Rattus norvegicus [18]
  Dose/g: 0.074 % dose
Rattus norvegicus [19]
  Dose/g: 1.27 % dose
Rattus norvegicus [20]
  Dose/g: 2.44 % dose
Rattus norvegicus [21]
  Dose/g: 2.81 % dose
Rattus norvegicus [22]
  Dose/g: 2.83 % dose
Rattus norvegicus [23]
  Dose/g: 2.51 % dose
Rattus norvegicus [24]
  Dose/g: 2.78 % dose
Rattus norvegicus [25]
  Dose/g: 0.2 % dose
Rattus norvegicus [26]
  Dose/g: 2 % dose
Rattus norvegicus [27]
  Dose/g: 1.5 % dose
Rattus norvegicus [28]
  Dose/g: 5.4 % dose
Rattus norvegicus [29]
  Dose/g: 7.1 % dose
Rattus norvegicus [30]
  Dose/g: 3.9 % dose/organ
Rattus norvegicus [31]
  Dose/g: 0.2 % dose/organ
Rattus norvegicus [32]
  Dose/g: 1 % dose/organ
Rattus norvegicus [33]
  Dose/g: 0.9 % dose/organ
Rattus norvegicus [34]
  Dose/g: 5.6 % dose/organ
Rattus norvegicus [35]
  Dose/g: 2.5 % dose/organ
